These results are taken from ChEMBL document CHEMBL5356941, “Synthesis, activity and metabolic stability of propan-2-one substituted tetrazolylalkanoic acids as dual inhibitors of cytosolic phospholipase A2α and fatty acid amide hydrolase” (RSC Med Chem, 2023).

SMILES strings stand for the structures. Values after ≈ are worked out from the molar mass of the structure shown.

For series [1], the target named is T1, Fatty-acid amide hydrolase 1 (Rattus norvegicus, UniProt P97612).
T1 sequence (P97612 whole entry): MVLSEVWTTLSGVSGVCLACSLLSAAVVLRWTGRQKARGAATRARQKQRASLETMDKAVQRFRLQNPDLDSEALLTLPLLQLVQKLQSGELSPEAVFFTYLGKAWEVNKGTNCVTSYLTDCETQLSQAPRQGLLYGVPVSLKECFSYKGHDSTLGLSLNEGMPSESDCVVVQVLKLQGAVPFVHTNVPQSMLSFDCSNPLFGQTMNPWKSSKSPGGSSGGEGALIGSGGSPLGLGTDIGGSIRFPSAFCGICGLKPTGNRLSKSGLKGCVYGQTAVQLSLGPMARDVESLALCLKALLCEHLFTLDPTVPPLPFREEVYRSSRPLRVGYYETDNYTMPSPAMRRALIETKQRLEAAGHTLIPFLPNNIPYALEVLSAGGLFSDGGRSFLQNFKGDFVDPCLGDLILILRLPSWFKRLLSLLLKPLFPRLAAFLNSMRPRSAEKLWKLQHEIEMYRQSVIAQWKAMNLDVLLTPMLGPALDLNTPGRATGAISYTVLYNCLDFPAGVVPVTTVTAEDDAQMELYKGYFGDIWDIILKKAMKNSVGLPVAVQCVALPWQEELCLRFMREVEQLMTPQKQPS
The series is described as follows: Inhibition of rat brain microsome FAAH using N-(2-hydroxyethyl)-4-pyren-1-ylbutanamide as substrate incubated for 60 mins by RP-HPLC analysis. The class given is microsomes.

A short description of series [2]: Inhibition of porcine platelets cPLA2 alpha using 1-stearoyl-2-arachidonoyl-sn-glycero-3-phosphocholine as substrate incubated for 60 mins by RP-HPLC analysis. Set-up: species or system Sus scrofa. In outline: (§1)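 Stopped with acetonitrile/methanol/0.1 M EDTA containing internal standard and NDGA; released arachidonic acid measured by RP-HPLC, UV 200 nm, after online SPE, with vs without compound. IC50s are means of at least two independent determinations.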

A short description of series [3]: Lipophilicity, logP of compound by RP-HPLC analysis. The class given is physicochemical.
A short description of series [4]: Metabolic stability in rat liver S9 fraction assessed as parent compound remaining at 20 uM after 30 mins in presence of NADPH by RP-HPLC analysis. The class given is ADME, subcellular. The settings on record: read-out: Stability. The method, boiled down:
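Compounds (final 20 μM) incubated aerobically with rat liver S9 fraction with or without NADPH (final 1 mM); stopped after 30 min. Percent parent remaining measured by reversed-phase HPLC with UV or MS detection; means of independent duplicates.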

A short description of series [5]: Aqueous solubility of the compound in PBS at pH 7.4 incubated for 20 hrs by RP-HPLC analysis. The class given is physicochemical. The following applies: buffer, pH 7.4, 20 h. The method, boiled down:
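Thermodynamic solubility: 1 mg test compound in 2 mL PBS (0.01 M, pH 7.4), bath-sonicated 10 min, shaken 20 h at room temperature, centrifuged; acetonitrile added to an aliquot of clear supernatant and dissolved compound quantified by reversed-phase HPLC with UV at 240 nm.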

Series [6] has as its target T2, Fatty-acid amide hydrolase 1 (Rattus norvegicus) (UniProt P97612).
T2 sequence (whole entry): T1 sequence (P97612 whole entry)
The series is described as follows: Inhibition of rat brain microsome FAAH at 10 uM using N-(2-hydroxyethyl)-4-pyren-1-ylbutanamide as substrate incubated for 60 mins by RP-HPLC analysis relative to control. The class given is microsomes. The method, boiled down: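 Rat brain microsomes incubated with N-(2-hydroxyethyl)-4-pyren-1-ylbutanamide (final 100 μM) in PBS containing 0.20% Triton X-100. Reaction stopped after 60 min with acetonitrile/methanol containing 6-pyren-1-ylhexanoic acid as internal standard; released 4-pyren-1-ylbutanoic acid quantified by reversed-phase HPLC with fluorescence detection, with vs without compound. IC50s are means of at least two independent determinations.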

The test system of series [7] is Platelet. The series is described as follows: Inhibition of porcine platelets cPLA2 alpha at 10 uM using 1-stearoyl-2-arachidonoyl-sn-glycero-3-phosphocholine as substrate incubated for 60 mins by RP-HPLC analysis relative to control. The class given is cell-based. The settings on record: Sus scrofa. The method, boiled down: as §1
Series [8] has as its target T3, Cytosolic phospholipase A2 (Homo sapiens, UniProt P47712).
T3 sequence (P47712 whole entry): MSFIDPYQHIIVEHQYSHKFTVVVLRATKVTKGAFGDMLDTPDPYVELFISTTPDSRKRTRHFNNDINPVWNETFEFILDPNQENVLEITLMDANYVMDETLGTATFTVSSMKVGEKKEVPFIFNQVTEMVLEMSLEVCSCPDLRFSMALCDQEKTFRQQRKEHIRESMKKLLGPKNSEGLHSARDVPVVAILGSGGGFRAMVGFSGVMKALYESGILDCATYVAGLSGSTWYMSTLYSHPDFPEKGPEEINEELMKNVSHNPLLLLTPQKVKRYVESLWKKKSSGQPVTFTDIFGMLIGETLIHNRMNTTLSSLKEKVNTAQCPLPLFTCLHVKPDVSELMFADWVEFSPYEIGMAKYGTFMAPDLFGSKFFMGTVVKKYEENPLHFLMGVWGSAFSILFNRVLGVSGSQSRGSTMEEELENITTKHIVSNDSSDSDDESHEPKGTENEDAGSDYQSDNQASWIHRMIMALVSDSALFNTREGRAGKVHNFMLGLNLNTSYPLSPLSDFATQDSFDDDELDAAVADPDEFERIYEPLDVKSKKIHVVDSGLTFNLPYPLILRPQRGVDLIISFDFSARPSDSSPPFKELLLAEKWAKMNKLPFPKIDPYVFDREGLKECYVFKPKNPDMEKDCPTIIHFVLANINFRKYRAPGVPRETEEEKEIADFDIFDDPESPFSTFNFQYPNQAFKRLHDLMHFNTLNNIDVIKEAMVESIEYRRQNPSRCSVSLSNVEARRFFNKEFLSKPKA
Briefly: Inhibition of cPLA2 alpha (unknown origin). In outline:
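Stopped with acetonitrile/methanol/0.1 M EDTA containing internal standard and NDGA. Released arachidonic acid quantified by reversed-phase HPLC, UV 200 nm, after online SPE; IC50 as mean of ≥2 independent determinations.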

On to `CC(C)CCCOc1ccc(OCC(=O)Cn2nnc(CCC(=O)O)n2)cc1`, for which the 50% inhibitory concentration (IC50) (usually the concentration that gives 50% inhibition) was 32 nM in series [1] and 45 nM in series [2]. In addition, the lipophilicity (logP) (usually the decadic logarithm of the partition coefficient of the neutral form, usually between octanol and water) in series [3] is 3.6.

In the case of `CCCCCCOc1ccc(OCC(=O)C(C)n2nnc(CCCC(=O)O)n2)cc1` (stereo not drawn), the IC50 is 750 nM in series [1] and 250 nM in series [2].

For the compound `CC(Oc1ccc(Oc2ccccc2)cc1)C(=O)Cn1nnc(CCCC(=O)O)n1` (stereo not drawn), the remaining at 0.5 h, 20 µM in series [4] is below 5%. The IC50 amounted to 43 nM in series [1] and 730 nM in series [2].

In series [2], `CCCCCCCCc1ccc(OCC(=O)Cn2nnc(CCC(=O)O)n2)cc1` displayed a half-inhibitory concentration (IC50) of 19 nM. Also, in series [3], the lipophilicity (logP) was found to be 5.5.

In the case of `COc1ccc2c(c1)c(CC(=O)O)c(C)n2C(=O)c1ccc(Cl)cc1` [INDOMETHACIN], in series [5], the solubility (as a rule, how much of the substance goes into solution per volume) was 246 µg/mL (≈ 688 µM).

Regarding `CCCCCCOc1ccc(OC(C)C(=O)Cn2nnc(CCC(=O)O)n2)cc1` (stereo not drawn), the IC50 worked out at 34 nM in series [1] and 190 nM in series [2].

For the compound `CC(Oc1ccc(Oc2ccccc2)cc1)C(=O)Cn1nnnc1CCCC(=O)O` (stereo not drawn), in series [4], the remaining at 0.5 h, 20 µM stood at 71%. Further, the 50% inhibitory concentration (IC50) stood at 170 nM in series [1] and 4800 nM in series [2].

Regarding `CC(C)Cc1ccc(C(C)C(=O)O)cc1` (stereo not drawn) [IBUPROFEN], the logP in series [3] was 3.2.

Turning to `CC(Oc1ccc(Oc2ccccc2)cc1)C(=O)Cn1cc(CCC(=O)O)nn1` (stereo not drawn), the remaining at 0.5 h, 20 µM in series [4] was found to be 29%. Moreover, the 50% inhibitory concentration (IC50) in series [1] turned out to be 170 nM; in series [2], 3100 nM.

`CCCCCCOc1ccc(OC(C)C(=O)Cn2nnc(CCCC(=O)O)n2)cc1` (stereo not drawn): the results for the IC50 in series [1] and in series [2] were 34 nM and 500 nM, respectively.

As for `CCCCCCOc1ccc(OCC(=O)C(C)n2nnc(CCC(=O)O)n2)cc1` (stereo not drawn), the inhibition (commonly the drop in the measured response relative to a control, in per cent) in series [6] was 31%. For the same compound, the IC50 was above 10000 nM in series [1] and 180 nM in series [2].

`CC(Oc1ccc(Oc2ccccc2)cc1)C(=O)Cn1nnc(CCC(=O)O)n1` (stereo not drawn): the remaining at 0.5 h, 20 µM in series [4] was below 5%. The IC50 in series [1] was found to be 44 nM; in series [2] it was 540 nM.

`O=C(O)CCc1nnn(CC(=O)C2CCc3cc(-c4ccccc4)ccc3O2)n1` (stereo not drawn): the remaining at 0.5 h, 20 µM in series [4] is below 5%. In addition, the IC50 in series [1] was 94 nM; in series [2], above 10000 nM. In series [7], this compound gave an inhibition of 34%.

Take `O=C(O)CCc1nnnn1CC(=O)COc1ccc(Oc2ccccc2)cc1`: the remaining at 0.5 h, 20 µM in series [4] is 52%. The concentration for half-maximal inhibition (IC50) was determined as 2100 nM in series [1] and 3000 nM in series [2].

With `CCCCc1ccc(OCC(=O)Cn2nnc(CCC(=O)O)n2)cc1`, the IC50 worked out at 27 nM in series [1] and 260 nM in series [2]. The logP in series [3] is 3.

`CCCCCCCCc1ccc(OCC(=O)Cn2ccc3cc(C(=O)O)ccc32)cc1` gave an IC50 in series [8] of 24 nM.

Turning to `O=C(O)CCCc1nnnn1CC(=O)COc1ccc(Oc2ccccc2)cc1`, the remaining at 0.5 h, 20 µM in series [4] stood at 36%. Moreover, the figures for the IC50 in series [1] and in series [2] were 170 nM and 3300 nM, respectively.

Consider `CCCCCCOc1ccc(OCC(=O)Cn2nnc(CCC(=O)O)n2)cc1`, for which the figures for the 50% inhibitory concentration (IC50) in series [1] and in series [2] were 32 nM and 47 nM, respectively. The logP in series [3] amounted to 3.7.

On to `CC(Oc1ccc(Oc2ccccc2)cc1)C(=O)Cn1nnnc1CCC(=O)O` (stereo not drawn), for which the remaining at 0.5 h, 20 µM in series [4] was 86%. Moreover, the values for the IC50 in series [1] and in series [2] were 880 nM and above 10000 nM, respectively. In series [7], the inhibition stood at 39%.

Turning to `O=C(O)CCc1nnn(CC(=O)COc2ccc(Oc3ccccc3)cc2)n1`, in series [4], the remaining at 0.5 h, 20 µM is below 5%. For the same compound, the values for the IC50 in series [1] and in series [2] were 54 nM and 170 nM, respectively. This compound displayed a logP in series [3] of 2.2.

For the compound `CCCCCCCCCCOc1ccc(OCC(=O)COc2ccc(C(=O)O)cc2)cc1`, the IC50 in series [8] worked out at 7 nM.

Turning to `O=C(O)CCc1cn(CC(=O)COc2ccc(Oc3ccccc3)cc2)nn1`, in series [4], the remaining at 0.5 h, 20 µM was below 5%. The values for the 50% inhibitory concentration (IC50) in series [1] and in series [2] were 130 nM and 850 nM, respectively.

For the compound `CCCCCCc1ccc(OCC(=O)Cn2nnc(CCC(=O)O)n2)cc1`, the half-maximal inhibitory concentration (IC50) in series [1] was determined as 23 nM; in series [2], 36 nM. The same compound came in with a lipophilicity (logP) in series [3] of 4.2.

On to `O=C(O)CCCc1nnn(CC(=O)COc2ccc(Oc3ccccc3)cc2)n1`, for which the remaining at 0.5 h, 20 µM in series [4] was below 5%. For the same compound, the values for the half-maximal inhibitory concentration (IC50) in series [1] and in series [2] were 54 nM and 280 nM, respectively.
